Laboratory results: ChEMBL document CHEMBL1126273, “Design and synthesis of some substrate analogue inhibitors of phospholipase A2 and investigations by NMR and molecular modeling into the binding interactions in the enzyme-inhibitor complex” (J Med Chem, 1992)

What was measured:
[1] = molecular target: T1, Phospholipase A2, major isoenzyme (Sus scrofa, UniProt P00592); assay: In vitro inhibition of porcine pancreatic phospholipase A2 evaluated by Deoxycholate-phospholipid mixed micelle assay
Outline: (§1)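 Porcine pancreatic PLA2 at 0.074 μg/mL, with 2 mM CaCl2, 2.4 mM sodium deoxycholate and 100 μM 1-stearoyl-2-arachidonoyl-L-phosphatidylcholine traced with 22 000 dpm 1-stearoyl-2-[14C]arachidonoyl-PC, in 50 mM Tris-HCl pH 8.2. Inhibitor was added in methanol at 1% of assay volume. After 8 min at 37 °C, released [14C]arachidonic acid was extracted and counted by scintillation, under hopping-kinetics conditions.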

[2] = molecular target: T1, Phospholipase A2, major isoenzyme; assay: In vitro inhibition of porcine pancreatic phospholipase A2 evaluated by monomeric substrate assay
Outline: (§2)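 The monomeric thioester substrate was used at 5.44 mM, below its CMC of 14 mM. The assay also held 0.2 mM DTNB, 0.25 mM CaCl2 and 0.5 μg/mL porcine pancreatic PLA2 in 10 mM sodium phosphate pH 7.5. Inhibitor or methanol made up 2.5% of the volume. Rates were followed over 16 h at about 22 °C. Inhibition was calculated against solvent controls after subtracting nonenzymic hydrolysis.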

[3] = molecular target: T1, Phospholipase A2, major isoenzyme; assay: In vitro inhibition of porcine pancreatic phospholipase A2 evaluated by monomeric substrate assay; not active at the highest concentration tested; outline: as §2
[4] = molecular target: Phospholipase A2, major isoenzyme (Sus scrofa) (UniProt P00592); assay: In vitro inhibition of porcine pancreatic phospholipase A2 by Deoxycholate-phospholipid mixed micelle assay at 30 uM
[5] = molecular target: T1, Phospholipase A2, major isoenzyme; assay: In vitro inhibition of porcine pancreatic phospholipase A2 evaluated by Deoxycholate-phospholipid mixed micelle assay; not active at the highest concentration tested; outline: as §1

T1 sequence (P00592 whole entry): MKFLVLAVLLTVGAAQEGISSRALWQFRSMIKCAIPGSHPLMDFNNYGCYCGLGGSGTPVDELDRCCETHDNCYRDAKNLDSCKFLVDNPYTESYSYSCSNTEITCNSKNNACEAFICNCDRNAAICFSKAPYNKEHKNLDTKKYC
Chain of Phospholipase A2, major isoenzyme (Sus scrofa) (P00592 23-146 limits assumed): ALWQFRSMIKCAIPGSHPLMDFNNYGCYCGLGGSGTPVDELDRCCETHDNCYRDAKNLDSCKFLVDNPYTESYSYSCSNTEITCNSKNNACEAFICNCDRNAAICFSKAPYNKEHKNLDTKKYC

| SMILES | IC50 [1] | IC50 [2] | IC50 [5] | further results |
| --- | --- | --- | --- | --- |
| CCCCCCCCCCCCCCCC(=O)N[C@H](C)COP(=O)([O-])OCC[N+](C)(C)C | 189 µM | 1.4 µM | – | – |
| CCCCCCCCCCCCCCCCCCOC[C@H](COP(=O)([O-])OCC[N+](C)(C)C)NC(=O)CCCCCCCCCCCCCCC | 15 µM | – | – | – |
| CCCCCC/C=C/CC(=O)N[C@H](COP(=O)([O-])OCC[N+](C)(C)C)CC(C)C | – | – | – | IC50 [3]: Not Active |
| CCCCCCCCCCCCCCCC(=O)N[C@@H](COP(=O)(O)OCCO)CC(C)C | 2.6 µM | 0.03 µM | – | – |
| CCCCCCCCCCCCCCCC(=O)N[C@@H](COP(=O)(O)O)CC(C)C | – | 10 µM | – | inhibition [4]: 22% |
| CCCCCCCCCCCCCCCC(=O)N[C@H](COP(=O)([O-])OCC[N+](C)(C)C)CC(C)C | – | 4.5 µM | Not Active | – |
| CCCCCCCCCCCCCCCC(=O)OCC(COP(=O)(O)OCCO)NC(=O)CCCCCCCCCCCCC (stereo unspecified) | 3.5 µM | 0.03 µM | – | – |
| CCCCCCCCCCCCCCCC(=O)NCCOP(=O)([O-])OCC[N+](C)(C)C | 300 µM | 4 µM | – | – |
| CCCCCCCCCCCC(=O)NCCOP(=O)([O-])OCC[N+](C)(C)C | – | – | Not Active | IC50 [3]: Not Active |
| C[N+](C)(C)CCOP(=O)([O-])OCCNC(=O)Cc1ccc2ccccc2c1 | – | > 1000 µM | Not Active | – |
| CCCCCCCCCCCCCCCC(=O)N[C@@H](COP(=O)(O)O)Cc1ccccc1 | – | 5 µM | – | inhibition [4]: 42% |
| CCCCCC/C=C/CC(=O)N[C@@H](COP(=O)([O-])OCC[N+](C)(C)C)CC(C)C | – | 6 µM | – | – |
| CCCCCCCCCCCCCCCC(=O)N[C@@H](COP(=O)([O-])OCC[N+](C)(C)C)CC(C)C | 30 µM | 0.23 µM | – | – |
| C[N+](C)(C)CCOP(=O)([O-])OCCNC(=O)c1ccc2ccccc2c1 | – | – | Not Active | – |
| CC(C)C[C@H](COP(=O)([O-])OCC[N+](C)(C)C)NC(=O)Cc1ccc2ccccc2c1 | – | 160 µM | Not Active | – |
